Calls of active or inactive are those of the source. No cut-off for these calls is given here.
What was measured:
[1] = biological target: T1, 5-hydroxytryptamine receptor 3A (Rattus norvegicus, UniProt P35563); experiment: Displacement of [3H]LY278584 from 5HT3 receptor in rat cortical homogenate; settings: read-out: Ki
T1 sequence (P35563 whole entry): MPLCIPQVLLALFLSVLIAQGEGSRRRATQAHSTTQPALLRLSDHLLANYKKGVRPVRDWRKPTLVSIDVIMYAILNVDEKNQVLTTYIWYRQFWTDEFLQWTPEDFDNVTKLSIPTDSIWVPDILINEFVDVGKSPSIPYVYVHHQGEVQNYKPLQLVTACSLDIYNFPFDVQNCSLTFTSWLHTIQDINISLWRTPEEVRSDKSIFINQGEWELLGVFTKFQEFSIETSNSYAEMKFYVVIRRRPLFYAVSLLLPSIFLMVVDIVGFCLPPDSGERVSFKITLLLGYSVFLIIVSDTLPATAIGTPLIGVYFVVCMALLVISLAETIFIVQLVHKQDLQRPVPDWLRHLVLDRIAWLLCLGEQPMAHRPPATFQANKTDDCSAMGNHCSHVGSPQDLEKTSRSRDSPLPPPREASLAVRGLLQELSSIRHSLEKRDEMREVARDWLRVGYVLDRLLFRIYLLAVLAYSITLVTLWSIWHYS
Outline: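 Rat cortical homogenate, competition against [3H]LY278584 binding. Ki is the concentration giving half-maximal inhibition of binding, as the mean ± S.E.M. of three determinations.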

[2] = biological target: T2, 5-hydroxytryptamine receptor 3A (Cavia porcellus, UniProt O70212); experiment: Agonist activity at 5HT3 receptor in voltage-stimulated guinea pig left atrium assessed as positive inotropic potency; assay type: functional, tissue-based, Cardiac atrium
T2 sequence (O70212 whole entry): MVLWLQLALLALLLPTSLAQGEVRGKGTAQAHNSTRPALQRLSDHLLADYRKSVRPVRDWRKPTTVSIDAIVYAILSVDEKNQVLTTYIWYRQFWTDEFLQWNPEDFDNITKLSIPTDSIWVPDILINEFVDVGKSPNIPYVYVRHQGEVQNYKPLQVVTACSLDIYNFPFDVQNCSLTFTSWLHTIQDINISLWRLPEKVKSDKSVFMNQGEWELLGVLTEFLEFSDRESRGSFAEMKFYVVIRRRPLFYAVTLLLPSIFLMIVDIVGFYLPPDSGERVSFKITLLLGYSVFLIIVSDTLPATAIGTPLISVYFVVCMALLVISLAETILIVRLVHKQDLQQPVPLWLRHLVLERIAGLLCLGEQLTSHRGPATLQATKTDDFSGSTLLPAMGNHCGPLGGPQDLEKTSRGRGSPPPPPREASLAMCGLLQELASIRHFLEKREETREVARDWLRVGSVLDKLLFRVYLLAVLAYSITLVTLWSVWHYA

[3] = biological target: T2, 5-hydroxytryptamine receptor 3A; experiment: Antagonist activity at 5HT3 receptor in spontaneously beating guinea pig right atrium assessed as inhibition of serotonin-induced maximum response by noncompetitive binding assay; assay type: tissue-based, Cardiac atrium
Outline: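 Spontaneously beating guinea pig right atria, exposed 30 min to test compound at 10 μM, followed by cumulative 5-HT log concentration-response curves versus control. Mean ± SEM of five to seven observations.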

Rattus norvegicus [4] = experiment: Antagonist activity at 5HT3 receptor in iv dosed Sprague-Dawley rat assessed as inhibition of 1-phenylbiguanide-induced bradycardia administered 5 mins before 1-phenylbiguanide challenge measured after 5 to 30 mins post-treatment by von Bezold-Jarisch reflex test; assay type: functional
Outline: (§1)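 Urethane-anesthetized rats, compound given iv. Agonism was scored as the compound itself evoking the von Bezold-Jarisch reflex (bradycardia). Antagonism was tested by giving the compound iv 5, 15 or 30 min before phenylbiguanide (PBG) and scoring the reduction of PBG-evoked bradycardia. ED50 is the dose giving half of the maximal bradycardia evoked by the same compound.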

Rattus norvegicus [5] = experiment: Agonist activity at 5HT3 receptor in Sprague-Dawley rat assessed as induction of bradycardia at 1 ug/kg, iv measured after 5 to 30 mins post-treatment by von Bezold-Jarisch reflex test; assay type: functional, organism-based; outline: as §1
Rattus norvegicus [6] = experiment: Antagonist activity at 5HT3 receptor in Sprague-Dawley rat assessed as inhibition of 1-phenylbiguanide-induced bradycardia at 1 ug/kg, iv administered 5 mins before 1-phenylbiguanide challenge measured after 5 to 30 mins post-treatment by von Bezold-Jarisch reflex test; assay type: functional, organism-based; outline: as §1
Rattus norvegicus [7] = experiment: Agonist activity at 5HT3 receptor in Sprague-Dawley rat assessed as induction of bradycardia at 10 ug/kg, iv measured after 5 to 30 mins post-treatment by von Bezold-Jarisch reflex test; assay type: functional; outline: as §1
Rattus norvegicus [8] = experiment: Antagonist activity at 5HT3 receptor in Sprague-Dawley rat assessed as inhibition of 1-phenylbiguanide-induced bradycardia at 10 ug/kg, iv administered 5 mins before 1-phenylbiguanide challenge measured after 5 to 30 mins post-treatment by von Bezold-Jarisch reflex test; assay type: functional; outline: as §1
Rattus norvegicus [9] = experiment: Agonist activity at 5HT3 receptor in Sprague-Dawley rat assessed as induction of bradycardia at 50 ug/kg, iv measured after 5 to 30 mins post-treatment by von Bezold-Jarisch reflex test; assay type: functional; outline: as §1
Rattus norvegicus [10] = experiment: Antagonist activity at 5HT3 receptor in Sprague-Dawley rat assessed as inhibition of 1-phenylbiguanide-induced bradycardia at 50 ug/kg, iv administered 5 mins before 1-phenylbiguanide challenge measured after 5 to 30 mins post-treatment by von Bezold-Jarisch reflex test; assay type: functional; outline: as §1
Rattus norvegicus [11] = experiment: Agonist activity at 5HT3 receptor in Sprague-Dawley rat assessed as induction of bradycardia at 100 ug/kg, iv measured after 5 to 30 mins post-treatment by von Bezold-Jarisch reflex test; assay type: functional; outline: as §1
Rattus norvegicus [12] = experiment: Antagonist activity at 5HT3 receptor in Sprague-Dawley rat assessed as inhibition of 1-phenylbiguanide-induced bradycardia at 100 ug/kg, iv administered 5 mins before 1-phenylbiguanide challenge measured after 5 to 30 mins post-treatment by von Bezold-Jarisch reflex test; assay type: functional; outline: as §1
[13] = biological target: T3, Adrenergic receptor alpha-1 (Rattus norvegicus, UniProt P15823+P23944+P43140); experiment: Displacement of [3H]prazosin from adrenergic alpha1 receptor in rat cortex
T3 sequence (P15823 whole entry): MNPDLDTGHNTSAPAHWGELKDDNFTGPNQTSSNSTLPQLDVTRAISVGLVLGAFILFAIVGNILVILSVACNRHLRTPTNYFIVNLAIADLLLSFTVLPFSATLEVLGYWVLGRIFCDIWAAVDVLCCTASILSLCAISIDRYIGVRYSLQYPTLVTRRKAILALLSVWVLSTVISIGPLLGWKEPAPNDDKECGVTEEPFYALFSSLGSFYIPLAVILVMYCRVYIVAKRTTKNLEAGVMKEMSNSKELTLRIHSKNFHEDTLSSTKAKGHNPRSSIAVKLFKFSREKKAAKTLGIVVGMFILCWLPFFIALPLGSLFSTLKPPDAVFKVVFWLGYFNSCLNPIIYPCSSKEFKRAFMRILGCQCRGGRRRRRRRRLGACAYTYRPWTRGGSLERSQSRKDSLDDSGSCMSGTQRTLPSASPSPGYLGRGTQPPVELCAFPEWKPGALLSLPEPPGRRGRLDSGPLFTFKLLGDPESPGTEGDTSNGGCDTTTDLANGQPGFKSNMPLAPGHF
T3 sequence (P23944 whole entry): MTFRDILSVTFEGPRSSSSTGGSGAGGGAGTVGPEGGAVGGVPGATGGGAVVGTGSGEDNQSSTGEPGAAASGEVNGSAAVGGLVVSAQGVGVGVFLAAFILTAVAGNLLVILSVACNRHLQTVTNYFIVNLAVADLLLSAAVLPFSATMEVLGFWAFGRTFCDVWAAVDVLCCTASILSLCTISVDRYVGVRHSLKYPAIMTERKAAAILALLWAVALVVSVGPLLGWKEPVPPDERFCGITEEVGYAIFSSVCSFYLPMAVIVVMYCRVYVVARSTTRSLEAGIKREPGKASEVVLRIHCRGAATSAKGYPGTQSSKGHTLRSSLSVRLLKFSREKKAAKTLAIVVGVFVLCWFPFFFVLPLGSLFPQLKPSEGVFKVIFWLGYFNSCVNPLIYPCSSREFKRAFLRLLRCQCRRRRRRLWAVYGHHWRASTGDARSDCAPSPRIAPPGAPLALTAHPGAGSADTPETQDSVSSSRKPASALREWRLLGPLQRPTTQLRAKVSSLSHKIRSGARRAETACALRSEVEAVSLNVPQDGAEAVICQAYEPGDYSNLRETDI
T3 sequence (P43140 whole entry): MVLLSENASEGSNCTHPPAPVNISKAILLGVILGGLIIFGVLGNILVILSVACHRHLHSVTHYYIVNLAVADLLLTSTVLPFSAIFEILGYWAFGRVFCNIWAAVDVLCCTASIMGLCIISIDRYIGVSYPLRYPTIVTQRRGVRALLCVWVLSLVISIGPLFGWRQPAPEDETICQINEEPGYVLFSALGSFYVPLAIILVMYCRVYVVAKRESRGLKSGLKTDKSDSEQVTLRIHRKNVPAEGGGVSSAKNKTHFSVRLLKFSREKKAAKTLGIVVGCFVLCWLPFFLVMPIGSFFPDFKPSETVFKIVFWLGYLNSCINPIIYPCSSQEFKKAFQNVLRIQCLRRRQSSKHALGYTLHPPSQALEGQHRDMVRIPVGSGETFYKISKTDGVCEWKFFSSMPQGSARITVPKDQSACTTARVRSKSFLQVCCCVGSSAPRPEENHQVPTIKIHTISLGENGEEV

[14] = biological target: Muscarinic acetylcholine receptor; experiment: Displacement of [3H]QNB from muscarinic receptor in rat cortex

| Ki [1] [µM] | EC50 [2] | IC50 [3] | Activity (Rattus norvegicus [5]) | Activity (Rattus norvegicus [6]) | Activity (Rattus norvegicus [7]) | Activity (Rattus norvegicus [8]) | Activity (Rattus norvegicus [9]) | Activity (Rattus norvegicus [10]) | Activity (Rattus norvegicus [12]) | Ki [13] [µM] | Ki [14] [µM] | Structure (SMILES) | ID50 (Rattus norvegicus [4]) [mg/kg] | Activity (Rattus norvegicus [11]) [%] |
| --- | --- | --- | --- | --- | --- | --- | --- | --- | --- | --- | --- | --- | --- | --- |
| 0.0022 | Not Active | Not Active | – | – | – | – | – | – | – | – | – | c1ccc(CN2CCN(c3nc4ncccc4n4cccc34)CC2)cc1 | – | – |
| – | – | – | inactive | inactive | Active | Active | Active | Active | Active | > 10 | > 10 | Fc1ccc2c(c1)nc(N1CCN(Cc3c[nH]cn3)CC1)c1cccn12 | 0.01 | 40 |
